Sampled rows, rich in hits. Any-hit rate of the full collection: about 1.4%.
STAT1 inh – reduces IFN-gamma driven STAT1 reporter signal | NIH 3T3 STAT1-luciferase reporter, luminescence | inhibition, % at 5.5 µM | hit rate 0.35% among 200,000;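 active = inhibition above a set limit, the mean inhibition across all tested compounds plus 3 SD, cut at about 34% in these data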;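 note: 0% = IFN-gamma with DMSO and 100% = IFN-gamma with 300 µM nifuroxazide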
STAT3 blocker – inhibitors of IL-6 induced STAT3 signaling | U3A cells, IL-6 STAT3-luciferase reporter, luminescence; host cell line lacks STAT1 | inhibition, % at 5.5 µM | hit rate 0.89% among 190,000;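 active = inhibition above the mean inhibition across all screened compounds plus 3 SD, cut at about 44% in these data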;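 note: 0% = DMSO only wells and 100% = 100 µM nifuroxazide control wells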
STAT3 act – activators of IL-6 induced STAT3 signaling; hit rate 0.91% among 190,000; U3A cells, IL-6 STAT3-luciferase reporter, luminescence; 100% = signal with IL-6 EC80 alone; activation (% of control), % at 5.6 µM;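 active = activation above the screen-wide mean of compound activation plus 3 SD, cut at about 130% in these data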;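 note: 0% = background luminescence of wells with medium and substrate only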
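Material: human U3A cells carrying STAT3-luciferase construct. Measured by: reporter luminescence signal. Timing: compound 1 h, then IL-6 6 h at 37 °C.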
Platelet DG rel – modulates dense granule release in human platelets | human platelet-rich plasma, SFLLRN dense granule ATP release, luminescence | hit rate 0.22% among 300,000 | AID 1663 | inhibition, %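 (compounds screened at 7.5 µM in platelet-rich plasma)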;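 active = mean replicate score, as percent of positive control, at or above 50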
PERK inhibitor – inhibitors of human PERK kinase | inhibition, % at 5.6 µM | AID 1416 | Q9NZJ5 | hit rate 0.17% among 220,000 | CHO PERK-DD fusion, SEAP luminescence translation reporter;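 active = inhibition above the mean inhibition of all tested compounds plus 3 SD, set separately per screening campaign, cut at about 2.9% in these data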;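 note: PERK kinase domain activated by AP20187 dimerizer at 100 nM; 0% = DMSO with dimerizer and 100% = rapamycin at 8.4 µM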
Starred values were filed as active, the others as inactive; · = not tested or not shown.

SMILES	STAT1 inh	STAT3 blocker	STAT3 act	Platelet DG rel	PERK inhibitor
Cc1ccc(OCc2nc(-c3ccccn3)no2)c(Br)c1	48.1*	83.3*	33.9	7.8	0.0
O=C(O)c1cc2c(N3CCC(Cc4ccccc4)CC3)ncnc2s1	-3.7	-2.9	114.5	1.8	0.3
O=C(COC(=O)c1cc(Br)ccc1O)Nc1cc(S(=O)(=O)N2CCCC2)ccc1Cl	-2.8	-0.5	108.5	-11.7	-0.6
C=CCn1c(C)cc(C2=NNC(=Nc3ccc(C)cc3)SC2)c1C	-24.3	-1.1	106.9	9.6	0.6
COc1ccc(C2=Nn3c([n+](C)c4ccccc43)SC2)cc1	34.7*	37.3	70.5	-0.7	-0.6
COc1cc2c(cc1OC)C1=C(C#N)CN(CC(=O)O)CN1CC2	2.7	1.2	106.7	52.0*	1.3
Cc1cc(C)n(-c2ccc(NC(=O)C3CCN(Cc4ccc(C)o4)CC3)cc2)n1	·	·	·	2.7	·
COc1cccc(CN2CCNC(=O)C2CC(=O)NCc2cn3ccccc3n2)c1OC (stereo not drawn)	-11.1	3.7	100.6	12.4	3.0*
COc1cccc(C2c3[nH]c4ccccc4c3CCN2C(=O)Cn2cncn2)c1OC (stereo not drawn)	3.5	-31.6	129.5	4.6	0.7
Brc1ccc(-c2nc(N/N=C/c3cccnc3)c3ccccc3n2)cc1	3.1	-2.1	104.8	72.5*	-1.1
CCN(Cc1ccccc1)S(=O)(=O)c1c(C)[nH]c(C)c1C(=O)N1CCCC1	·	·	·	-14.1	·
CCOC(=O)C(CC)(CC)C(=O)/C=C/c1ccc(Br)cc1	12.6	-3.4	113.0	-30.3	3.2*
CCCCCC(=O)Nc1nc(C)c(-c2csc(Nc3cc(Cl)ccc3C)n2)s1	12.2	-4.7	111.0	-3.7	-0.9
CCOc1cccc(-c2c(C(=O)N/N=C/c3ccc(C)s3)nnn2-c2nonc2N)c1	·	·	·	64.6*	·
COc1ccccc1C(=O)NCCC(=O)Nc1nc2ccccc2[nH]1	·	·	·	-0.7	·
COc1cccc(CN2CCNC(=O)C2CC(=O)NCc2cn3cccc(C)c3n2)c1OC (stereo not drawn)	5.1	2.4	102.5	-4.0	0.5
Oc1ccc(/C=N/Nc2nccnc2Cl)cc1	-10.4	-7.2	112.6	98.3*	-0.1
CCOC(=O)c1c(C)c(-c2ccccc2)n(CC(=O)N2CCCC2)c1C	-3.4	7.4	101.0	55.7*	-0.4
CC(C)(C)NS(=O)(=O)c1cccc2nsnc12	-13.4	0.8	102.2	-3.2	3.7*
Cn1c(/N=C/c2c(O)ccc3ccccc23)nc2ccccc21	10.5	-36.3	133.7*	15.0	0.9
N=C1CCCN1CC(=O)c1ccc(Br)cc1	-25.7	-2.7	105.1	-10.4	0.9
COc1ccc(C2=Nn3c(nnc3-c3ccncc3)SC2)cc1OC	23.3	-24.1	126.7	10.2	-1.2
Cc1cc(-c2ccccc2)oc(=O)c1NC(=O)c1ccccc1	-13.1	5.8	102.6	0.5	-0.1
CC1CC(=O)NN=C1c1ccc(N(C)C)c([N+](=O)[O-])c1 (stereo not drawn)	-6.5	7.4	99.6	82.1*	0.6
Cc1ccccc1N=C/C=C1/C=C(c2ccccc2)OC(C)(C)O1	16.3	1.0	100.3	-4.7	0.5
SMILES	STAT1 inh	STAT3 blocker	STAT3 act	Platelet DG rel	PERK inhibitor
Cc1nc2cc(Nc3ccncc3)ccc2s1	2.5	13.6	94.1	56.1*	0.0
COc1ccc(-c2noc(-c3ccc(Br)o3)n2)cc1	·	·	·	4.6	0.0
Cc1cc(C)nc(N/N=C/c2sccc2C)n1	-16.4	10.4	98.8	8.6	-0.2
CN(C1CCCCC1)S(=O)(=O)CCNC(=O)c1ccccc1	·	·	·	-1.8	·
CCOc1cc(N2CCOCC2)c(OCC)cc1NC(=O)COC(=O)c1cc2ccccc2cc1O	4.2	-5.6	104.7	13.7	0.2
Cc1cccc(-c2noc(-c3ccc4c(c3)OCO4)n2)c1	16.0	69.0*	43.1	20.4	0.3
CCCCCn1c2c(c(=N)c3ccccc31)CCC2	·	·	·	69.9*	-1.5
Cc1ccc(C2=NNC(c3cccc(F)c3)S2)cc1 (stereo not drawn)	48.2*	77.9*	34.5	-0.7	1.1
COc1ccccc1OCCNC(=O)c1ccc2c(c1)OCCO2	·	·	·	3.6	·
O=C(c1ccc(N2CCCCS2(=O)=O)cc1)N1CCN(c2ccc(N3CCOCC3)nn2)CC1	-5.0	1.4	98.2	37.1	3.0*
O=C(N/N=C/c1nn(-c2ccccc2)cc1-c1ccc(Cl)cc1)c1ccncc1	-12.2	13.2	92.3	1.3	1.6
CC(C)(C)c1ccc(C2CC2C(=O)N/N=C\c2ccc[nH]2)cc1 (stereo not drawn)	45.8*	71.0*	41.5	4.3	0.8
